# Measured values pooled from the literature.
# Protocols differ between the studies behind these lines.
# Organism: Escherichia coli
# Read-out: microbial growth
Structure (SMILES),method,cells,strain,time,pH,notes,MIC
CSc1ccc(-c2nc3ccc(C)cc3n2Cc2ccccc2)cc1,broth dilution,,ATCC25922,,,,128 µg/mL
Cc1ccccc1NCc1ccc(Oc2ccccn2)cc1,,,,,,,> 25 µg/mL
O=C(CCCCCCCC[P+](c1ccccc1)(c1ccccc1)c1ccccc1)Nc1ccc(O)c(O)c1.[Br-],broth dilution,,ATCC25922,18 h,,,> 32 µg/mL
Cc1ccc2nc(-c3cccnc3)[nH]c2c1,broth dilution,,ATCC25922,,,,128 µg/mL
CC(=O)Nc1ccc(C(=O)Nc2ccc(C(=O)N[C@@H](CC(N)=O)C(=O)Nc3ccc(C(=O)Nc4ccc(C(=O)Nc5ccc(C(=O)O)cc5)c(O)c4OC(C)C)cc3)cc2)cc1,,,DSM1116,,,,16 µg/mL
N=C(N)c1ccc(OCCC(CCOc2ccc(C(=N)N)cc2)c2ccccc2)cc1 (stereo not drawn),broth dilution,,W3110,,,,200 µg/mL
C[C@@H](O)[C@H]1C(=O)N2C(C(=O)O)=C(S[C@@H]3CN[C@H](C(=O)N(C)C)C3)[C@H](C)[C@H]12,broth dilution,,ATCC35218,,,,≤ 0.125 µg/mL
Cc1cc(=O)[nH]n1C(=O)c1ccc(-n2c(C)ccc2C)cc1,broth dilution,,ATCC10536,18 h,,,250 µg/mL
Cc1ccc2nc(-c3ccncc3)[nH]c2c1,broth dilution,,ATCC25922,,,,64 µg/mL
O=C1NN=C(N=Cc2ccc(O)c(O)c2)C1=NNn1c(-c2ccccc2)nc2ccccc2c1=O,broth dilution,,,24 h,,,53.5 µM
C[C@H](CCC(=O)NCCCNCCCCNCCCN)[C@H]1CCC2=C3CC[C@@H]4C[C@H](O)CC[C@]4(C)[C@H]3C[C@H](O)[C@@]21C,broth dilution,,MG1655,20 h,,,64 µg/mL
COc1cccc(-c2nc3ccccc3[nH]2)c1,broth dilution,,ATCC25922,,,,256 µg/mL
CCCCCCC#Cc1cncc(-c2nnc(SCc3ccc(Cl)cc3)n2C2CC2)c1,,,,,,,≥ 20 µg/mL
N=C(N)c1ccc(OCc2ccccc2COc2ccc(C(=N)N)cc2)cc1,,,BW25113,,,,> 200 µg/mL
CC1=NN(CNc2ccc(Cl)cc2)C(=O)C1=NNn1c(-c2ccccc2)nc2ccccc2c1=O,broth dilution,,,24 h,,,51.5 µM
C/C(O)=C1\C(=O)C(CC(C)C)N(C(=O)C=Cc2ccccc2)C1=O (stereo not drawn),,K12,K12,,,,> 200 µg/mL
N=C(N)c1ccc(OCc2ccc(Br)cc2COc2ccc(C(=N)N)cc2)cc1,,,BW25113,,,,≥ 100 µg/mL
O=C1NN=C(N=Cc2ccc(O)cc2O)C1=NNn1c(-c2ccccc2)nc2ccccc2c1=O,broth dilution,,,24 h,,,53.5 µM
Clc1ccc(NCc2ccc(Oc3ccccn3)cc2)cc1,,,,,,,> 50 µg/mL
CC(C)Oc1c(NC(=O)c2ccc(NC(=O)[C@H](CC(N)=O)NC(=O)c3ccc(NC(=O)c4ccc(NC(N)=O)cc4)cc3)cc2)ccc(C(=O)Nc2ccc(C(=O)O)cc2)c1O,,,DSM1116,,,,0.5 µg/mL
CNc1cccc2cc(C(=O)NCCc3cccc(C(=O)O)c3)c(=O)[nH]c12,broth dilution,,ATCC25922,,,,> 64 µg/mL
CC(C)Oc1c(NC(=O)c2ccc(NC(=O)[C@H](CC(N)=O)NC(=O)c3ccc(NC(=O)c4ccc(C#N)cc4)cc3)cc2)ccc(C(=O)Nc2ccc(C(=O)O)cc2)c1O,,,DSM1116,,,,0.5 µg/mL
O=C(Nc1ccc(F)c(Cl)c1)c1cc(Cl)ccc1O,broth dilution,,ATCC25922,,,,> 64 µg/mL
CCCC(=O)Oc1c(C)c(O)c(C(=O)/C=C/c2ccccc2)c(OC)c1C,broth dilution,,ATCC25922,,,,5000 µg/mL
CC(C)Oc1c(NC(=O)c2ccc(NC(=O)[C@H](CC(N)=O)NC(=O)c3ccc(NC(=O)C(C)Oc4ccccc4)cc3)cc2)ccc(C(=O)Nc2ccc(C(=O)O)cc2)c1O (stereo partly drawn),,,DSM1116,,,,> 64 µg/mL
CCCCCCC#Cc1cncc(-c2nnc(SCc3ccc(C#N)cc3)n2C)c1,,,,,,,≥ 20 µg/mL
CC(C)Oc1c(NC(=O)c2ccc(NC(=O)[C@H](CC(N)=O)NC(=O)c3ccc(NC(=O)c4cc(C#N)cn4C)cc3)cc2)ccc(C(=O)Nc2ccc(C(=O)O)cc2)c1O,,,DSM1116,,,,≤ 0.03 µg/mL
Cc1c(CN(C)C(=O)/C=C/c2cnc3c(c2)CC(CCN)C(=O)N3)oc2ccccc12.Cl (stereo not drawn),broth dilution,,BAA2471,,,clinical isolate,4 µg/mL
C=CCn1c(-c2ccc(OC)c(OC)c2)nc2ccccc21,broth dilution,,ATCC25922,,,,128 µg/mL
CCCCC(=O)N1C(=O)/C(=C(/C)O)C(=O)C1CC(C)C (stereo not drawn),,K12,K12,,,,> 200 µg/mL
N=C(N)c1ccc(OCCCCCCCCOc2ccc(C(=N)N)cc2)cc1,broth dilution,,BW25113,,,,> 25 µg/mL
CSc1ccc(/C=C/c2cc(/C=C3\Sc4ccccc4N3CCCN3CCCC3)c3ccccc3[n+]2C)cc1.[I-],broth dilution,,ATCC25922,,,,16 µg/mL
O=C(Cc1ccc(O)c(O)c1)NCCCCCCCC[P+](c1ccccc1)(c1ccccc1)c1ccccc1.[Br-],broth dilution,,ATCC25922,18 h,,,> 32 µg/mL
CNC(C)C1CCC(N)C(OC2C(N)CC(N)C(OC3OCC(C)(O)C(NC)C3O)C2O)O1 (stereo not drawn),broth dilution,K12,K12,,pH 7,,0.25 µg/mL
CC(C)Oc1c(NC(=O)c2ccc(NC(=O)[C@H](CC(N)=O)NC(=O)c3ccc(NC(=O)c4ccc(C#N)cc4)cc3)cc2)ccc(C(=O)Nc2cccc(C(=O)O)c2)c1O,,,DSM1116,,,,0.5 µg/mL
C[C@@H](O)[C@H]1C(=O)N2C(C(=O)O)=C(S[C@@H]3CN[C@H](C(=O)N(C)C)C3)[C@H](C)[C@H]12,broth dilution,,,24 h,,,0.0312 µg/mL
COc1cc(Cc2cnc(N)nc2N)cc(OC)c1OC,broth dilution,,,24 h,,,> 32 µg/mL
Cc1ccc(NCc2ccc(Oc3ccccn3)cc2)cc1,,,,,,,> 25 µg/mL
CC(C)Oc1c(NC(=O)c2ccc(NC(=O)[C@H](CC(N)=O)NC(=O)c3ccc(NC(=O)c4ccc(C#N)c(Cl)c4)cc3)cc2)ccc(C(=O)Nc2ccc(C(=O)O)cc2)c1O,,,DSM1116,,,,< 0.03 µg/mL
N=C(N)c1ccc(OCc2cc(COc3ccc(C(=N)N)cc3)cc(-c3ccccc3)c2)cc1,,,BW25113,,,,≥ 100 µg/mL
NC1CCCCc2c1[nH]c1ccc(Br)cc21 (stereo not drawn),broth dilution,,ATCC25922,,,,16 µg/mL
CC(C)Oc1c(NC(=O)c2ccc(NC(=O)[C@H](CC(N)=O)NC(=O)c3ccc(NC(=O)c4cccc([N+](=O)[O-])c4)cc3)cc2)ccc(C(=O)Nc2ccc(C(=O)O)cc2)c1O,,,DSM1116,,,,> 64 µg/mL
COc1c(C)c(OC)c2c(c1C)OC(c1ccccc1)CC2=O (stereo not drawn),broth dilution,,ATCC25922,,,,5000 µg/mL
CCCCCCC/C=C/C(=O)N1C(=O)/C(=C(/C)O)C(=O)C1CO (stereo not drawn),,K12,K12,,,,> 200 µg/mL
N=C(N)c1ccc(OCc2cc(Br)cc(COc3ccc(C(=N)N)cc3)c2)cc1,broth dilution,,W3110,,,,100 µg/mL
COc1c(C)c(OC(=O)c2ccc(C)cc2)c(C)c(O)c1C(=O)/C=C/c1ccccc1,broth dilution,,ATCC25922,,,,5000 µg/mL
Cc1ccc2nc(-c3ccc([N+](=O)[O-])cc3)n(Cc3ccccc3Cl)c2c1,broth dilution,,ATCC25922,,,,32 µg/mL
N=C(N)c1ccc(OCCCCCOc2ccc(C(=N)N)cc2)cc1,broth dilution,,BW25113,,,,200 µg/mL
CC1(C)S[C@@H]2[C@H](NC(=O)[C@H](N)c3ccccc3)C(=O)N2[C@H]1C(=O)O,broth dilution,,ATCC25922,,,,4 µg/mL
Cc1cc(C)n(C(=O)c2ccc(-n3c(C)ccc3C)cc2)n1,broth dilution,,ATCC10536,18 h,,,250 µg/mL
Cc1ccc2nc(-c3ccc(Cl)cc3)n(Cc3ccccc3Cl)c2c1,broth dilution,,ATCC25922,,,,64 µg/mL
Cc1ccc(C)n1-c1ccc(-c2nnc(S)s2)cc1,broth dilution,,ATCC10536,18 h,,,2 µg/mL
N=C(N)c1cccc(OCc2ccccc2COc2cccc(C(=N)N)c2)c1,broth dilution,,BW25113,,,,> 200 µg/mL
Cc1ccc2nc(-c3ccccc3Cl)[nH]c2c1,broth dilution,,ATCC25922,,,,64 µg/mL
